Experimental data from different studies.
Protocols differ between the studies behind these lines. Values after ≈ are worked out from the molar mass of the structure shown.
Organism: Staphylococcus aureus

| Structure (SMILES) | test | test system | setting | endpoint | result |
| --- | --- | --- | --- | --- | --- |
| Nc1ccc(S(=O)(=O)Nc2ncccn2)cc1 | microbial growth, well diffusion | MRSA | 20 µg/mL | inhibition zone | 2 mm |
| O=C(/C=C/C=C/c1ccccc1)c1ccccc1OCc1cccc(Cl)c1 | microbial growth, well diffusion | MTCC96 | 1000 µg/mL, 18 h | inhibition zone | 7 mm |
| CCS(=O)(=O)Oc1ccc(C=NNC(=O)CSc2nc3c(C)cccc3c(=O)n2-c2ccccc2)cc1OC | microbial growth, well diffusion | MRSA | 20 µg/mL | inhibition zone | 3 mm |
| CC(=O)NC[C@H]1CN(c2ccc(N3CCOCC3)c(F)c2)C(=O)O1 | microbial growth | MSSA | clinical isolate | MIC90 | 2 µg/mL (≈ 5.93 µM) |
| O=C(O)c1cn(C2CC2)c2cc(N3CCNCC3)c(F)cc2c1=O | microbial growth, well diffusion | MRSA | 20 µg/mL | inhibition zone | 3 mm |
| CN[C@H](CC(C)C)C(=O)N[C@H]1C(=O)N[C@@H](CC(N)=O)C(=O)N[C@H]2C(=O)N[C@H]3C(=O)N[C@H](C(=O)N[C@H](C(=O)O)c4cc(O)cc(O)c4-c4cc3ccc4O)[C@H](O)c3ccc(c(Cl)c3)Oc3cc2cc(c3O[C@@H]2O[C@H](CO)[C@@H](O)[C@H](O)[C@H]2O[C@H]2C[C@](C)(N)[C@H](O)[C@H](C)O2)Oc2ccc(cc2Cl)[C@H]1O | microbial growth | MRSA | clinical isolate | MIC90 | 2 µg/mL (≈ 1.38 µM) |
| CN(C)CCCN1c2ccccc2Sc2ccc(Cl)cc21 | microbial killing, broth dilution | ATCC43300 | 18 h | MBC | 64 µg/mL |
| O=C(/C=C/C=C/c1ccccc1)c1ccccc1OCc1ccc(F)cc1 | microbial growth, well diffusion | MTCC96 | 1000 µg/mL, 18 h | inhibition zone | 7 mm |
| CN(C)CCCN1c2ccccc2Sc2ccc(C(F)(F)F)cc21 | microbial killing, broth dilution | ATCC43300 | 18 h | MBC | 64 µg/mL |
| CCCS(=O)(=O)Oc1cc(C=NNC(=O)CSc2nc3c(C)cccc3c(=O)n2-c2ccccc2)ccc1OC | microbial growth, well diffusion | MRSA | 20 µg/mL | inhibition zone | 2 mm |
| O=C(/C=C/C=C/c1ccccc1)c1ccccc1OCc1ccc(Cl)cc1 | microbial growth, well diffusion | MTCC96 | 1000 µg/mL, 18 h | inhibition zone | 7 mm |
| CC1(C)S[C@@H]2[C@H](NC(=O)[C@H](N)c3ccccc3)C(=O)N2[C@H]1C(=O)O | microbial growth | MRSA | clinical isolate | MIC90 | > 128 µg/mL |
| COc1cc2c(cc1OC)[C@@H]1Cc3ccc(OC)c(OC)c3CN1CC2 | microbial growth | – | 24 h | MIC50 | > 1600 µM |
| CCCS(=O)(=O)Oc1cc(C=NNC(=O)CSc2nc3ccc(Cl)cc3c(=O)n2-c2ccccc2)ccc1OC | microbial growth, well diffusion | MRSA | 20 µg/mL | inhibition zone | 2 mm |
| CC[C@H]1OC(=O)[C@H](C)[C@@H](O[C@H]2C[C@@](C)(OC)[C@@H](O)[C@H](C)O2)[C@H](C)[C@@H](O[C@@H]2O[C@H](C)C[C@H](N(C)C)[C@H]2O)[C@](C)(O)C[C@@H](C)/C(=N\OCOCCOC)[C@H](C)[C@@H](O)[C@]1(C)O | microbial growth | MSSA | clinical isolate | MIC90 | 64 µg/mL (≈ 76.5 µM) |
| COc1ccc2cc3[n+](cc2c1OC)CCc1cc2c(cc1-3)OCO2 | microbial growth | – | 24 h | MIC50 | 72 µM |
